Data reported in publication PMC4470474 (Analytical biochemistry, 2014).
Where two headings read alike, the source gives them in different places.

Assays:
Co(II)-HDAC8 [1] = molecular target: T1, Co(II)-HDAC8 (Homo sapiens, UniProt Q9BY41); assay type: biochemical; conditions: for substrate inhibition at higher peptide concentrations: peptide 0 – 1600 μM; for effect of pre-incubation of the peptide with Chelex 100 on observed activity: ~6 % (v/v) Chelex 100, room temperature, three hours
T1 sequence (Q9BY41 1-377): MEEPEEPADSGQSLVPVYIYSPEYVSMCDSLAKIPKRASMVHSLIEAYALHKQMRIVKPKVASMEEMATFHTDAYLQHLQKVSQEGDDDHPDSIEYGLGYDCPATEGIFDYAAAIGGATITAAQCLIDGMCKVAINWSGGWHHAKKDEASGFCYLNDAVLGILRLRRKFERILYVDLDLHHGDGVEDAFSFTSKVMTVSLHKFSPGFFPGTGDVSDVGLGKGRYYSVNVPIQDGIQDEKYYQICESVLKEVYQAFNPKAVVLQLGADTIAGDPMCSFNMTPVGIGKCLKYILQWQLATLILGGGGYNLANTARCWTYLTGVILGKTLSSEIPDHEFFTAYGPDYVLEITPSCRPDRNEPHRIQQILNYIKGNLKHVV

Co(II)-HDAC8 [2] = molecular target: T1, Co(II)-HDAC8; assay: Fluorescamine assay, HDAC8-catalyzed deacetylation; assay type: biochemical; conditions: 200 μM peptide, 0.5 μM HDAC8, 30°C
How it was run: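 Started with 0.5 μM HDAC8 and quenched with 1 μM TSA at 0, 30, 60 and 90 min. Enzyme removed by 10K filtration. Flow-through mixed with 1 M boric acid pH 9 and fluorescamine, 10 min at RT. Fluorescence read at ex 340/em 460 nm against an N-α-acetyl lysine methyl ester standard curve (0–5 μM).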

HDAC3/NCOR1 = HDAC3/NCOR1 (Homo sapiens, UniProt O15379+O75376); assay: Optimized stopped coupled acetate assay, HDAC3/NCOR1-catalyzed deacetylation; assay type: biochemical; conditions: 100 μM peptide, 0.5 μM HDAC3/NCOR1
How it was run: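 Started with 0.5 μM HDAC3/NCOR1 and quenched with 0.37% HCl at 0, 30, 60 and 90 min. Flash frozen at −80°C, then neutralised with 0.6% NaHCO₃. Pre-equilibrated ACS/citrate synthase/MDH coupler mix (ATP, NAD⁺, CoA, malate) added, 40 min at RT. NADH fluorescence read at ex 340/em 460 nm.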

Co(II)-HDAC8 [3] = molecular target: T1, Co(II)-HDAC8; assay: Optimized continuous coupled acetate assay, HDAC8-catalyzed deacetylation; assay type: biochemical; conditions: Figure 5 legend, 100 μM peptide
How it was run: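 Continuous coupled format in EDTA-stripped plates. Mixed 2:1 with Ac-KGGAKac-NH₂ (100 μM final). Started with Co(II)-HDAC8 (0.5–1 μM final). Rate taken from time-dependent NADH fluorescence (ex 340/em 460 nm).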

HDAC8 [4] = conditions: HDAC8-catalyzed deacetylation; ref [25]; cited from earlier work
HDAC8 [5] = assay: Inhibition of HDAC8 activity by magnesium; assay type: biochemical, human; conditions: 2 mM magnesium, continuous assay conditions; Figure S2
[6] = Michaelis-Menten fit, stopped coupled assay, 30°C, pH 8

Sequence of HDAC3/NCOR1 (O15379 whole entry): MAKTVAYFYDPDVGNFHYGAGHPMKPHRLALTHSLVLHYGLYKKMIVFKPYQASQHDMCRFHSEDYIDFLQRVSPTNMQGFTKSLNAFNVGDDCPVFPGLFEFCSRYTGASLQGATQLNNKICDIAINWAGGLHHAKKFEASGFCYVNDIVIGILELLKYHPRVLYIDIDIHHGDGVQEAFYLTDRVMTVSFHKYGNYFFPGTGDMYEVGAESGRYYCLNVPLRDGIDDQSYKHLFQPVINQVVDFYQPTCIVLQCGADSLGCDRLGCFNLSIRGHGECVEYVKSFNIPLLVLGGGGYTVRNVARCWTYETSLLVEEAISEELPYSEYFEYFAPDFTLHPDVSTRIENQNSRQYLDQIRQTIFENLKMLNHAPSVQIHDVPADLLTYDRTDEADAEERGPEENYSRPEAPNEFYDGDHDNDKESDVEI
Sequence of HDAC3/NCOR1 (O75376 395-489 partner limits assumed): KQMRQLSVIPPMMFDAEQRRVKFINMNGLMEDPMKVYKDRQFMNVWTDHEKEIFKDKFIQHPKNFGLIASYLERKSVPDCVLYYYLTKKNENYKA

In the case of Ac-KGGAKac-COO^−, the “lowering of kcat/KM relative to methylcoumarin peptide” value (Co(II)-HDAC8 [1]; C-terminal carboxylate vs methylcoumarin) is reported as 50 fold, the Km (Co(II)-HDAC8 [1]; [6]) is reported as 730 µM and the kcat (Co(II)-HDAC8 [1]; [6]) is reported as 0.041 s⁻¹. For the same substance, the kcat/KM (Co(II)-HDAC8 [1]; [6]) was 56 M⁻¹ s⁻¹, the deacetylation rate (Co(II)-HDAC8 [1]; coupled acetate assay, 200 μM peptide, 0.5 μM HDAC8) was 0.0021 ± 0.0003 µM/s and the deacetylation rate (Co(II)-HDAC8 [2]) was 0.0027 ± 0.0008 µM/s.

For Ac-KGGAKac-NH2, the “initial rate of deacetylation” value (HDAC3/NCOR1) was 0.015 ± 0.0016 µM/s, the “initial rate for deacetylation” value (Co(II)-HDAC8 [3]; 0.5 μM Co(II)-HDAC8) was 0.011 ± 0.00041 µM/s and the “initial rate for deacetylation” value (Co(II)-HDAC8 [3]; 1 μM Co(II)-HDAC8) was 0.022 ± 0.00043 µM/s. For the same substance, the “ΔΔG‡ (kcat/KM)” value (Co(II)-HDAC8 [1]; Ac-KGGAKac-NH2 compared to Ac-KGGAKac-COO^−) was 1.6 kal/mol, the “initial rate for deacetylation” value (Co(II)-HDAC8 [1]; Figure 5 legend, side-by-side stopped assay, 0.5 μM Co(II)-HDAC8, 100 μM peptide) was 0.018 ± 0.0021 µM/s and the “kcat/KM enhancement relative to Ac-KGGAKac-COO^− peptide” value (Co(II)-HDAC8 [1]; amide vs carboxylate) was 9 fold. The “substrate inhibition at higher peptide concentrations” value (Co(II)-HDAC8 [1]; stopped coupled assay) was “modest to substantial inhibition was observed at higher peptide concentrations” and the “effect of pre-incubation of the peptide with Chelex 100 on observed activity” value (Co(II)-HDAC8 [1]) was “no effect”.

In the case of “Ac-KGGAKac-methylcoumarin [reference compound]”, the kcat/KM (HDAC8 [4]) is listed as 2800 M⁻¹ s⁻¹ and the “ΔΔG‡ (kcat/KM)” value (Co(II)-HDAC8 [1]; Ac-KGGAKac-methylcoumarin compared to the C-terminal carboxylate peptide) is listed as 2.3 kcal/mol.

For Ac-KGGAKacW-NH2, the “increase of net transition state stabilization” value (Co(II)-HDAC8 [1]; addition of tryptophan or methylcoumarin moiety to the peptide) was 0.1 to 0.5 kcal/mol, the “substrate inhibition at higher peptide concentrations” value (Co(II)-HDAC8 [1]; stopped coupled assay) was “modest to substantial inhibition was observed at higher peptide concentrations” and the “effect of pre-incubation of the peptide with Chelex 100 on observed activity” value (Co(II)-HDAC8 [1]) was “no effect”.

For magnesium, the “inhibition of HDAC8 activity” value (HDAC8 [5]) was ~ 2 fold.
